Values joined by “and” are separate entries in the source; they are usually repeats but may differ in a detail not shown here. Identical values can stand only once. Like-named read-outs stand apart in the source and are kept apart here.
Legend:
[1] = tested on: Caco-2 cells; assay: Permeability of ginsenoside in Caco-2 cells; format: in vitro ADME; conditions: for ER (efflux ratio): Caco-2, B to A / A to B; for Papp A to B: apical to basal; for Papp A to B / Papp B to A: 10 μM, 1 h; for Papp B to A: basal to apical
Outline: (§1)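 Caco-2 cells (passage 41–43) grown in DMEM with 20% FBS, 1% nonessential amino acids, 4 mM L-glutamine and penicillin-streptomycin, then cultured 21 days on Transwell inserts. Test compound at 10 μM in HBSS was dosed for apical-to-basal and basal-to-apical transport over 1 h. Samples were quenched in methanol with berberine IS and analysed by LC-MS/MS. Papp = transport rate / (donor concentration × insert area).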

[2] = Pharmacokinetics of ginsenosides in human plasma after single or repeated; format: in vivo; conditions: for Detection in human plasma samples: after oral ingestion of red ginseng extract, LC-MS/MS; for Accumulation factor: AUC of repeated administration divided by AUC of single administration; for AUC / Cmax / MRT / Tmax / half-life: male, human, plasma, po, 3 pouches of red ginseng extract; for half-life: t1/2, single dose of red ginseng extract, human plasma
[3] = Permeability of ginsenoside in Caco-2 cells; format: in vitro ADME; conditions: human; for Papp A→B at 1 h, 10 μM / Papp B→A at 1 h, 10 μM: Caco-2; for efflux ratio at 1 h, 10 μM: Caco-2, ER (efflux ratio), Caco-2, B to A / A to B
Outline: as §1

[4] = cited from earlier work
[5] = cited from earlier work; remark: listed apart in the source

In the case of `CC(C)=CCC[C@](C)(O)[C@H]1CC[C@]2(C)[C@@H]1[C@H](O)C[C@@H]1[C@@]3(C)CC[C@H](O[C@@H]4O[C@H](CO)[C@@H](O)[C@H](O)[C@H]4O[C@@H]4O[C@H](CO)[C@@H](O)[C@H](O)[C@H]4O)C(C)(C)[C@@H]3CC[C@]12C` [Rg3], the “ER (efflux ratio)” value [1] is reported as 2.97, the “Papp A to B” value [1] is reported as 0.05 ± 0.01 ☓10^−6 cm/s and the “Papp B to A” value [1] is reported as 0.14 ± 0.06 ☓10^−6 cm/s. The “Detection in human plasma samples” value [2] was “absence”.

For `CC(C)=CCC[C@](C)(O[C@@H]1O[C@H](CO[C@@H]2OC[C@H](O)[C@H](O)[C@H]2O)[C@@H](O)[C@H](O)[C@H]1O)[C@H]1CC[C@]2(C)[C@@H]1[C@H](O)C[C@@H]1[C@@]3(C)CC[C@H](O[C@@H]4O[C@H](CO)[C@@H](O)[C@H](O)[C@H]4O[C@@H]4O[C@H](CO)[C@@H](O)[C@H](O)[C@H]4O)C(C)(C)[C@@H]3CC[C@]12C` [Rb2], the Papp A→B at 1 h, 10 μM [3] is given as 0.28 ± 0.02 ×10⁻⁶ cm/s, the Papp B→A at 1 h, 10 μM [3] is given as 0.24 ± 0.05 ×10⁻⁶ cm/s and the “Stability over the enzymatic and alkaline hydrolysis” value [4] is given as “stable”. For the same compound, the Accumulation factor [2] was 4.5–6.7 and 6.73, the “Detection in human plasma samples” value [2] was “detected” and the AUC [2] was 47.1 ± 16.4 ng·h/mL. It also gave a Cmax [2] of 1.26 ± 0.39 ng/mL, an MRT [2] of 26.8 ± 1.74 h and a Tmax [2] of 3.87 ± 2.47 h. For the same compound, the half-life [2] was 38.2 ± 20.3 h.

In the case of `CC(C)=CCC[C@](C)(O[C@@H]1O[C@H](CO[C@@H]2O[C@H](CO)[C@@H](O)[C@H](O)[C@H]2O)[C@@H](O)[C@H](O)[C@H]1O)[C@H]1CC[C@]2(C)[C@@H]1[C@H](O)C[C@@H]1[C@@]3(C)CC[C@H](O[C@@H]4O[C@H](CO)[C@@H](O)[C@H](O)[C@H]4O[C@@H]4O[C@H](CO)[C@@H](O)[C@H](O)[C@H]4O)C(C)(C)[C@@H]3CC[C@]12C` [Rb1], the Papp A→B at 1 h, 10 μM [3] is reported as 0.27 ± 0.03 ×10⁻⁶ cm/s, the Papp B→A at 1 h, 10 μM [3] is reported as 0.3 ± 0.08 ×10⁻⁶ cm/s and the efflux ratio at 1 h, 10 μM [3] is reported as < 2. The “Stability over the enzymatic and alkaline hydrolysis” value [4] was “stable”, the Bioavailability ([5]; ref Odani et al. [10]) was 0.1% and the Bioavailability ([5]; ref Xu et al. [11]) was 4.3%. For the same compound, the Accumulation factor [2] was 4.5–6.7 and 4.55, the “Detection in human plasma samples” value [2] was “detected” and the AUC [2] was 82.7 ± 26.3 ng·h/mL. It also gave a Cmax [2] of 2.19 ± 0.73 ng/mL, an MRT [2] of 26.8 ± 1.59 h and a Tmax [2] of 3.53 ± 1.25 h. It also gave a half-life [2] of 35 ± 8.46 h.

For `CC(C)=CCC[C@](C)(O)[C@H]1CC[C@]2(C)[C@@H]1[C@H](O)C[C@@H]1[C@@]3(C)CC[C@H](O)C(C)(C)[C@@H]3[C@@H](O[C@@H]3O[C@H](CO)[C@@H](O)[C@H](O)[C@H]3O)C[C@]12C` [Rh1], the “ER (efflux ratio)” value [1] was 6.27, the “Papp A to B” value [1] was 0.22 ± 0.04 ☓10^−6 cm/s and the “Papp B to A” value [1] was 1.35 ± 0.14 ☓10^−6 cm/s. The “Detection in human plasma samples” value [2] was “could not be found”.

For `CC(C)=CCC[C@](C)(O[C@@H]1O[C@H](CO)[C@@H](O)[C@H](O)[C@H]1O)[C@H]1CC[C@]2(C)[C@@H]1[C@H](O)C[C@@H]1[C@@]3(C)CC[C@H](O[C@@H]4O[C@H](CO)[C@@H](O)[C@H](O)[C@H]4O[C@@H]4O[C@H](CO)[C@@H](O)[C@H](O)[C@H]4O)C(C)(C)[C@@H]3CC[C@]12C` [Rd], the Papp A→B at 1 h, 10 μM [3] was 0.22 ± 0.02 ×10⁻⁶ cm/s, the Papp B→A at 1 h, 10 μM [3] was 0.31 ± 0.04 ×10⁻⁶ cm/s and the efflux ratio at 1 h, 10 μM [3] was < 2. The “Stability over the enzymatic and alkaline hydrolysis” value [4] was “stable”, the Accumulation factor [2] was 4.5–6.7 and 4.49 and the “Detection in human plasma samples” value [2] was “detected”. For the same compound, the AUC [2] was 22.6 ± 18.3 ng·h/mL, the Cmax [2] was 0.7 ± 0.46 ng/mL and the MRT [2] was 24.7 ± 2.23 h. The Tmax [2] was 4.87 ± 1.92 h and the half-life [2] was 24 ± 15.3 h.

For `CC(C)=CCC[C@](C)(O[C@@H]1O[C@H](CO)[C@@H](O)[C@H](O)[C@H]1O)[C@H]1CC[C@]2(C)[C@@H]1[C@H](O)C[C@@H]1[C@@]3(C)CC[C@H](O)C(C)(C)[C@@H]3[C@@H](O[C@@H]3O[C@H](CO)[C@@H](O)[C@H](O)[C@H]3O)C[C@]12C` [Rg1], the Bioavailability ([5]; ref Odani et al. [10]) is listed as 2%, the Bioavailability ([5]; ref Xu et al. [11]) is listed as 18.4% and the “Detection in human plasma samples” value [2] is listed as “could not be found”.

For `CC(C)=CCC[C@](C)(O[C@@H]1O[C@H](CO[C@@H]2O[C@@H](CO)[C@H](O)[C@H]2O)[C@@H](O)[C@H](O)[C@H]1O)[C@H]1CC[C@]2(C)[C@@H]1[C@H](O)C[C@@H]1[C@@]3(C)CC[C@H](O[C@@H]4O[C@H](CO)[C@@H](O)[C@H](O)[C@H]4O[C@@H]4O[C@H](CO)[C@@H](O)[C@H](O)[C@H]4O)C(C)(C)[C@@H]3CC[C@]12C` [Rc], the Papp A→B at 1 h, 10 μM [3] was 0.28 ± 0.09 ×10⁻⁶ cm/s, the Papp B→A at 1 h, 10 μM [3] was 0.33 ± 0.06 ×10⁻⁶ cm/s and the efflux ratio at 1 h, 10 μM [3] was < 2. The “Stability over the enzymatic and alkaline hydrolysis” value [4] was “stable”, the Accumulation factor [2] was 4.5–6.7 and 5.44 and the “Detection in human plasma samples” value [2] was “detected”. The AUC [2] was 59.4 ± 22.9 ng·h/mL, the Cmax [2] was 1.5 ± 0.63 ng/mL and the MRT [2] was 27.4 ± 2.34 h. The Tmax [2] was 3.68 ± 1.7 h and the half-life [2] was 35.6 ± 14.8 h.

From PMC7031742 (Journal of Ginseng Research, 2018)
